Experimental data as given in ChEMBL document CHEMBL4346654 (Eur J Med Chem, 2019).
Converted amounts (≈) assume the structure as drawn.

What was measured:
Type in all cases: functional
Streptococcus pyogenes [1] = test: Selectivity ratio of MBC to MIC for MLS-resistant Streptococcus pyogenes 01-968 expressing inducible ermB gene
Outline: (§1)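 MBC/MIC ratio. MIC was measured by CLSI standard two-fold broth dilution. MBC was measured by transferring samples at 1–8 fold MIC to culture medium and subculturing for 24 h without antibiotic. Isolates were identified by 16S rDNA sequencing.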

Staphylococcus aureus [2] = test: Antibacterial activity against MLS-resistant Staphylococcus aureus PU 20 expressing constitutive ermC gene assessed as reduction in microbial growth by CLSI based two-fold broth dilution method
Streptococcus pneumoniae [3] = test: Antibacterial activity against Streptococcus pneumoniae 07P390 expressing constitutive ermB gene assessed as reduction in microbial growth by CLSI based two-fold broth dilution method
Streptococcus pneumoniae [4] = test: Bactericidal activity against penicillin-susceptible Streptococcus pneumoniae PU 09 expressing mef gene pretreated followed by subculture in absence of compound measured after 24 hrs
Outline: (§2)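 Isolates were identified by 16S rDNA sequencing. MIC was determined by CLSI-recommended two-fold broth dilution. For MBC, samples from 1–8 fold MIC were transferred to culture medium and subcultured for 24 h without antibiotic.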

Streptococcus pneumoniae [5] = test: Antibacterial activity against penicillin-susceptible Streptococcus pneumoniae PU 09 expressing mef gene assessed as reduction in microbial growth by CLSI based two-fold broth dilution method
Haemophilus influenzae [6] = test: Bactericidal activity against azithromycin-susceptible Haemophilus influenzae ATCC 49247 pretreated followed by subculture in absence of compound measured after 24 hrs; outline: as §2
Staphylococcus aureus [7] = test: Antibacterial activity against MLS-resistant Staphylococcus aureus PU 32 expressing inducible ermA gene assessed as reduction in microbial growth by CLSI based two-fold broth dilution method
Streptococcus pneumoniae [8] = test: Selectivity ratio of MBC to MIC for penicillin-susceptible Streptococcus pneumoniae PU 09 expressing mef gene; outline: as §2
Staphylococcus aureus [9] = test: Bactericidal activity against MLS-resistant Staphylococcus aureus PU 20 expressing constitutive ermC gene pretreated followed by subculture in absence of compound measured after 24 hrs
Outline: (§3)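 MBC assay. Following MIC determination by CLSI standard two-fold broth dilution, samples at 1–8 fold MIC were transferred to fresh culture medium. They were subcultured for 24 h without antibiotic. Isolates were identified by 16S rDNA sequencing. S. aureus ATCC 29213 was used as a control strain.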

Haemophilus influenzae [10] = test: Antibacterial activity against azithromycin-susceptible Haemophilus influenzae ATCC 49247 assessed as reduction in microbial growth by CLSI based two-fold broth dilution method
Streptococcus pyogenes [11] = test: Bactericidal activity against MLS-resistant Streptococcus pyogenes 01-968 expressing inducible ermB gene pretreated followed by subculture in absence of compound measured after 24 hrs; outline: as §3
Streptococcus pyogenes [12] = test: Antibacterial activity against MLS-resistant Streptococcus pyogenes 01-968 expressing inducible ermB gene assessed as reduction in microbial growth by CLSI based two-fold broth dilution method
Staphylococcus aureus [13] = test: Selectivity ratio of MBC to MIC for MLS/methicillin-resistant Staphylococcus aureus PU 32 expressing inducible ermA gene; outline: as §1
Streptococcus pneumoniae [14] = test: Antibacterial activity against erythromycin-susceptible Streptococcus pneumoniae ATCC49619 assessed as reduction in microbial growth by CLSI based two-fold broth dilution method
Streptococcus pneumoniae [15] = test: Bactericidal activity against erythromycin-susceptible Streptococcus pneumoniae ATCC49619 pretreated followed by subculture in absence of compound measured after 24 hrs; outline: as §2
Haemophilus influenzae [16] = test: Selectivity ratio of MBC to MIC for azithromycin-susceptible Haemophilus influenzae ATCC 49247; outline: as §2
Staphylococcus aureus [17] = test: Bactericidal activity against MLS/methicillin-resistant Staphylococcus aureus PU 32 expressing inducible ermA gene pretreated followed by subculture in absence of compound measured after 24 hrs; outline: as §3
Streptococcus pneumoniae [18] = test: Selectivity ratio of MBC to MIC for erythromycin-susceptible Streptococcus pneumoniae ATCC49619; outline: as §2

| SMILES | Selectivity ratio (Streptococcus pyogenes [1]) | MIC (Staphylococcus aureus [2]) [µg/mL] | MIC (Streptococcus pneumoniae [3]) [µg/mL] | MBC (Streptococcus pneumoniae [4]) [µg/mL] | MIC (Streptococcus pneumoniae [5]) [µg/mL] | MBC (Haemophilus influenzae [6]) [µg/mL] | MIC (Staphylococcus aureus [7]) [µg/mL] | Selectivity ratio (Streptococcus pneumoniae [8]) | MBC (Staphylococcus aureus [9]) [µg/mL] | MIC (Haemophilus influenzae [10]) [µg/mL] | MBC (Streptococcus pyogenes [11]) [µg/mL] | MIC (Streptococcus pyogenes [12]) [µg/mL] | Selectivity ratio (Staphylococcus aureus [13]) | MIC (Streptococcus pneumoniae [14]) [µg/mL] | MBC (Streptococcus pneumoniae [15]) [µg/mL] | Selectivity ratio (Haemophilus influenzae [16]) | MBC (Staphylococcus aureus [17]) [µg/mL] | Selectivity ratio (Streptococcus pneumoniae [18]) |
| --- | --- | --- | --- | --- | --- | --- | --- | --- | --- | --- | --- | --- | --- | --- | --- | --- | --- | --- |
| CC[C@H]1OC(=O)[C@@](C)(F)C(=O)[C@H](C)[C@@H](O[C@@H]2O[C@H](C)C[C@H](N(C)C)[C@H]2O)[C@](C)(OC)C[C@@H](C)/C(=N\OCC#Cc2ccc([N+](=O)[O-])nc2)[C@H](C)[C@H]2OC(=O)O[C@@]21C | 4 | 128 | > 32 | 4 (≈ 4.96 µM) | 1 | 32 (≈ 39.7 µM) | 0.25 | 4 | > 256 | 16 | 0.062 (≈ 0.0768 µM) | 0.016 | 8 | 0.125 | 0.125 (≈ 0.155 µM) | 2 | 2 (≈ 2.48 µM) | 1 |
| CC[C@H]1OC(=O)[C@@](C)(F)C(=O)[C@H](C)[C@@H](O[C@@H]2O[C@H](C)C[C@H](N(C)C)[C@H]2O)[C@](C)(OC)C[C@@H](C)/C(=N\OCC#Cc2cnc(N)c3ccccc23)[C@H](C)[C@H]2OC(=O)O[C@@]21C | 8 | 128 | > 32 | 16 (≈ 19.3 µM) | 16 | 64 (≈ 77.4 µM) | 8 | 1 | > 128 | 64 | 8 (≈ 9.67 µM) | 1 | 4 | 2 | 4 (≈ 4.84 µM) | 1 | 32 (≈ 38.7 µM) | 2 |
| CC[C@H]1OC(=O)[C@@](C)(F)C(=O)[C@H](C)[C@@H](O[C@@H]2O[C@H](C)C[C@H](N(C)C)[C@H]2O)[C@](C)(OC)C[C@@H](C)/C(=N\OC/C=C/c2cncc(C(=O)O)c2)[C@H](C)[C@H]2OC(=O)O[C@@]21C | >8 | > 256 | > 32 | 16 (≈ 19.8 µM) | 8 | 32 (≈ 39.6 µM) | 8 | 2 | – | 32 | > 4 | 0.5 | >8 | 0.25 | 0.5 (≈ 0.619 µM) | 1 | > 64 | 2 |
| CC[C@H]1OC(=O)[C@@](C)(F)C(=O)[C@H](C)[C@@H](O[C@@H]2O[C@H](C)C[C@H](N(C)C)[C@H]2O)[C@](C)(OC)C[C@@H](C)/C(=N\OCC#Cc2cncc(NC(C)=O)c2)[C@H](C)[C@H]2OC(=O)O[C@@]21C | >8 | > 256 | > 32 | 4 (≈ 4.88 µM) | 4 | 16 (≈ 19.5 µM) | 1 | 1 | – | 8 | > 1 | 0.125 | >8 | 0.062 | 0.25 (≈ 0.305 µM) | 2 | > 8 | 4 |
| CC[C@H]1OC(=O)[C@@](C)(F)C(=O)[C@H](C)[C@@H](O[C@@H]2O[C@H](C)C[C@H](N(C)C)[C@H]2O)[C@](C)(OC)C[C@@H](C)/C(=N\OCC#Cc2cncc(C#N)c2)[C@H](C)[C@H]2OC(=O)O[C@@]21C | >8 | 128 | > 32 | 2 (≈ 2.54 µM) | 1 | 16 (≈ 20.3 µM) | 0.5 | 2 | > 256 | 8 | > 2 | 0.25 | >8 | 0.125 | 0.125 (≈ 0.159 µM) | 2 | > 4 | 1 |
| CC[C@H]1OC(=O)[C@H](C)[C@@H](O[C@H]2C[C@@](C)(OC)[C@@H](O)[C@H](C)O2)[C@H](C)[C@@H](O[C@@H]2O[C@H](C)C[C@H](N(C)C)[C@H]2O)[C@](C)(OC)C[C@@H](C)C(=O)[C@H](C)[C@@H](O)[C@]1(C)O [CLARITHROMYCIN] | >8 | > 256 | > 32 | 32 (≈ 42.8 µM) | 4 | 8 (≈ 10.7 µM) | 32 | 8 | – | 4 | > 64 | 8 | >8 | 0.062 | 0.25 (≈ 0.334 µM) | 2 | > 256 | 4 |
